In ChEMBL document CHEMBL1806473, “Structure-based optimization of click-based histone deacetylase inhibitors” (Eur J Med Chem, 2011):

Key:
SW-620 [1] = assay: Antiproliferative activity against human SW620 cells by SRB assay; type: functional
How it was run: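 Cell growth was tested in the NIH in vitro disease-oriented human tumor cell line screen, which NCI ran for these compounds. Compounds were tested at five concentrations (100, 10, 1.0, 0.1 and 0.01 μM), and growth was read by SRB signal. GI50 is the drug concentration that reduces growth of treated cells to half that of control cells during drug incubation.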

DU-145 = assay: Cytotoxicity against human DU145 cells; type: cell-based
How it was run: (§1)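 Tested in the NCI in vitro disease-oriented human tumour cell line screen, with screening performed by NCI. Growth was read by SRB signal over the drug incubation period at five concentrations: 100, 10, 1.0, 0.1 and 0.01 μM. GI50 is the concentration that reduces growth of treated cells to half that of control cells.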

SK-MEL-5 [2] = assay: Cytotoxicity against human SK-MEL-5 cells; type: cell-based
HOP-92 = assay: Cytotoxicity against human HOP92 cells; type: cell-based
EKVX = assay: Antiproliferative activity against human EKVX cells by SRB assay; type: functional
How it was run: (§2)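 Tested in the NCI in vitro human tumor cell line screen, run by the National Cancer Institute. Each compound was given at five concentrations (100, 10, 1.0, 0.1 and 0.01 μM). GI50 is the drug concentration that reduces growth of treated cells to half that of control cells during drug incubation, judged from the SRB signal.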

NCI-H460 = assay: Cytotoxicity against human NCI-H460 cells; type: cell-based
UACC-62 = assay: Cytotoxicity against human UACC62 cells; type: cell-based
How it was run: (§3)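 Screened by NCI in its in vitro disease-oriented human tumour cell line panel. Compounds tested at five concentrations (100, 10, 1.0, 0.1 and 0.01 μM). Growth read by sulforhodamine B (SRB) signal. GI50 is the concentration reducing growth of treated cells to half that of control cells during the drug incubation.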

OVCAR-3 = assay: Cytotoxicity against human OVCAR3 cells; type: cell-based; how it was run: as §1
NCI-H226 [3] = assay: Cytotoxicity against human NCI-H226 cells; type: cell-based
[4] = Antiproliferative activity against human Hs 578T cells by SRB assay; type: functional; how it was run: as §2
ACHN [5] = assay: Cytotoxicity against human ACHN cells; type: cell-based
SK-MEL-2 = assay: Antiproliferative activity against human SK-MEL-2 cells by SRB assay; type: functional; how it was run: as §2
ACHN [6] = assay: Antiproliferative activity against human ACHN cells by SRB assay; type: functional; how it was run: as §2
CCRF-CEM = assay: Cytotoxicity against human CCRF-CEM cells; type: cell-based
NCI-H226 [7] = assay: Antiproliferative activity against human NCI-H226 cells by SRB assay; type: functional; how it was run: as §2
OVCAR-8 = assay: Cytotoxicity against human OVCAR8 cells; type: cell-based
T47D = assay: Cytotoxicity against human T47D cells; type: cell-based; how it was run: as §3
MDA-MB-231 = assay: Cytotoxicity against human MDA-MB-231 cells; type: functional; how it was run: as §1
A549 = assay: Cytotoxicity against human A549 cells; type: cell-based; how it was run: as §1
MDA-MB-468 = assay: Antiproliferative activity against human MDA-MB-468 cells by SRB assay; type: functional; how it was run: as §2
SF-539 = assay: Antiproliferative activity against human SF539 cells by SRB assay; type: functional; how it was run: as §2
BT-549 = assay: Antiproliferative activity against human BT549 cells by SRB assay; type: functional; how it was run: as §2
SW-620 [8] = assay: Cytotoxicity against human SW620 cells; type: cell-based; how it was run: as §3
SK-MEL-5 [9] = assay: Antiproliferative activity against human SK-MEL-5 cells by SRB assay; type: functional; how it was run: as §2
RXF 393 = assay: Cytotoxicity against human RXF393 cells; type: cell-based; how it was run: as §1
SNB-19 = assay: Cytotoxicity against human SNB19 cells; type: cell-based; how it was run: as §3
SN12C = assay: Cytotoxicity against human SN12C cells; type: cell-based; how it was run: as §3
IGROV-1 = assay: Cytotoxicity against human IGROV1 cells; type: cell-based
HCT-15 = assay: Antiproliferative activity against human HCT15 cells by SRB assay; type: functional; how it was run: as §2
SF-268 = assay: Antiproliferative activity against human SF268 cells by SRB assay; type: functional; how it was run: as §2
CAKI-1 = assay: Antiproliferative activity against human Caki1 cells by SRB assay; type: functional; how it was run: as §2
SNB-75 = assay: Cytotoxicity against human SNB75 cells; type: cell-based; how it was run: as §3

Question: What does the source list for `CC(/C=C/c1ccccc1)n1cc(/C=C/C(=O)NO)nn1` (configuration not stated)?
Answer: GI50 (SW-620 [1]): 383 nM; LC50 (DU-145): > 100000 nM; LC50 (SK-MEL-5 [2]): 4520 nM; LC50 (HOP-92): 7530 nM; GI50 (EKVX): 2090 nM; LC50 (NCI-H460): 42700 nM; LC50 (UACC-62): 7990 nM; LC50 (OVCAR-3): 7330 nM; LC50 (NCI-H226 [3]): 71400 nM; GI50 [4]: 692 nM; LC50 (ACHN [5]): 5860 nM; GI50 (SK-MEL-2): 614 nM; GI50 (ACHN [6]): 765 nM; LC50 (CCRF-CEM): > 100000 nM; GI50 (NCI-H226 [7]): 2350 nM; LC50 (OVCAR-8): 6910 nM; LC50 (T47D): 7630 nM; LC50 (MDA-MB-231): > 100000 nM; LC50 (A549): > 100000 nM; GI50 (MDA-MB-468): 299 nM; GI50 (SF-539): 934 nM; GI50 (BT-549): 2110 nM; LC50 (SW-620 [8]): 5150 nM; GI50 (SK-MEL-5 [9]): 573 nM; LC50 (RXF 393): > 100000 nM; LC50 (SNB-19): 37600 nM; LC50 (SN12C): > 100000 nM; LC50 (IGROV-1): 5740 nM; GI50 (HCT-15): 2090 nM; GI50 (SF-268): 1510 nM; GI50 (CAKI-1): 401 nM; LC50 (SNB-75): 33900 nM
